Experimental data: ChEMBL document CHEMBL1131617 (J Med Chem, 1998)

Assays:
[1] = target: Sodium-dependent dopamine transporter (Rattus norvegicus, UniProt P23977); experiment: relative affinity against dopamine transporter using WIN-35428 as radioligand
Procedure, shortened: (§1)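 Radioligand competition binding was run per earlier published conditions. Inhibition was screened at 100 nM and 10 µM. Incubated tubes were filtered through glass-fibre filters on a vacuum manifold. Nonspecific binding was counts bound in the presence of a saturating concentration of an established competing ligand. Reference drugs were run in parallel as positive controls.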

[2] = target: Mu-type opioid receptor (Rattus norvegicus, UniProt P33535); experiment: Relative affinity against Opioid receptor mu 1 in thalamus using [3H]DAMGO as radioligand; assay type: tissue-based; procedure, shortened: as §1
[3] = target: D(2) dopamine receptor (Rattus norvegicus, UniProt P61169); experiment: relative affinity against Dopamine receptor D2 in striatum using [3H]YM-09151-2 as radioligand; assay type: tissue-based; procedure, shortened: as §1
[4] = target: Glutamate NMDA receptor; experiment: relative affinity against N-methyl-D-aspartate glutamate receptor in caudate using [3H](+)-MK-801 as radioligand; assay type: protein-complex assay
Procedure, shortened: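 Tubes incubated under the specified conditions, then filtered on glass-fibre filters and counted. Nonspecific binding taken as cpm bound with a saturating concentration of an established competing ligand. Reference drugs run in parallel as positive controls.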

[5] = target: D(1A) dopamine receptor (Rattus norvegicus, UniProt P18901); experiment: Relative affinity for Dopamine receptor D1 in striatum using [3H]SCH-23390; assay type: tissue-based; procedure, shortened: as §1
[6] = target: D(3) dopamine receptor (Rattus norvegicus, UniProt P19020); experiment: relative affinity against Dopamine receptor D3 in ventral striatum using [3H](+)-7-OH-DPAT as radioligand; assay type: tissue-based; procedure, shortened: as §1
[7] = target: Sodium-dependent serotonin transporter (Rattus norvegicus, UniProt P31652); experiment: relative affinity against serotonin transporter using RTI-55 as radioligand; procedure, shortened: as §1
[8] = target: Kappa-type opioid receptor (Rattus norvegicus, UniProt P34975); experiment: relative affinity against Opioid receptor kappa 1 in insular Ctx using [3H]U-69593 as radioligand
Sequence of Kappa-type opioid receptor (P34975 whole entry): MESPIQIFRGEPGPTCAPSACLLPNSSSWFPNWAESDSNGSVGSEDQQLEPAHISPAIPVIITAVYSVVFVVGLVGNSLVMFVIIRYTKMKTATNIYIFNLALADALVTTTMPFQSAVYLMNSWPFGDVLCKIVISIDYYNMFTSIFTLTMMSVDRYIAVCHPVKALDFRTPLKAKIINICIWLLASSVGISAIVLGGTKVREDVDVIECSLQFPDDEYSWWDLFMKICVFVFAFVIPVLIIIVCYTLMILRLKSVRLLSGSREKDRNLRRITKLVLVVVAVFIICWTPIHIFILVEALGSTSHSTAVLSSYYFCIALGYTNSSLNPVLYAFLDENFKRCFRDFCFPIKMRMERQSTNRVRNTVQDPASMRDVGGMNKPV

Sequence of D(2) dopamine receptor (P61169 whole entry): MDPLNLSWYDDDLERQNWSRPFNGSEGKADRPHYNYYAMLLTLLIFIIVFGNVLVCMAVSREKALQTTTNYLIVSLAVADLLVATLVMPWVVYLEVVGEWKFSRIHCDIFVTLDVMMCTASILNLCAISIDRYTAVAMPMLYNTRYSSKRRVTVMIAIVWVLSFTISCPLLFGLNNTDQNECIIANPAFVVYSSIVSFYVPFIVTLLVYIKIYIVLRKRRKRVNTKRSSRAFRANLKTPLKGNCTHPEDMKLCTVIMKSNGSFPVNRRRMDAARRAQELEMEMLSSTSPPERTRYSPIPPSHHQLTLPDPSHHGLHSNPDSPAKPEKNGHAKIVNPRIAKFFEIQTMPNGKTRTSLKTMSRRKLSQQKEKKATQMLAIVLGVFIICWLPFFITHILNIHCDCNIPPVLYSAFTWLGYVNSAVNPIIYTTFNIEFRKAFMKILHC
Sequence of D(3) dopamine receptor (P19020 whole entry): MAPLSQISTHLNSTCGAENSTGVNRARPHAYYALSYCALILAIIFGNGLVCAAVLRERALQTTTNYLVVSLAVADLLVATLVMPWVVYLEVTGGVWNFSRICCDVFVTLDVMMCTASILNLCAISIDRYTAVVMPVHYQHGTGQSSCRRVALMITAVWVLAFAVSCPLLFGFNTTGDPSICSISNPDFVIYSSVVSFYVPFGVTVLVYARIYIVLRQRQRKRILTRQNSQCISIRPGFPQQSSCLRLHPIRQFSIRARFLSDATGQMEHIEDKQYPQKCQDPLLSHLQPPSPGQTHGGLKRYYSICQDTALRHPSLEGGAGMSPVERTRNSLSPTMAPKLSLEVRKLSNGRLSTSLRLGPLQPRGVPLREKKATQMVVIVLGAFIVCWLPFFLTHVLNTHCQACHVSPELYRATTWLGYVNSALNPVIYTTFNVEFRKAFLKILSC
Sequence of Sodium-dependent dopamine transporter (P23977 whole entry): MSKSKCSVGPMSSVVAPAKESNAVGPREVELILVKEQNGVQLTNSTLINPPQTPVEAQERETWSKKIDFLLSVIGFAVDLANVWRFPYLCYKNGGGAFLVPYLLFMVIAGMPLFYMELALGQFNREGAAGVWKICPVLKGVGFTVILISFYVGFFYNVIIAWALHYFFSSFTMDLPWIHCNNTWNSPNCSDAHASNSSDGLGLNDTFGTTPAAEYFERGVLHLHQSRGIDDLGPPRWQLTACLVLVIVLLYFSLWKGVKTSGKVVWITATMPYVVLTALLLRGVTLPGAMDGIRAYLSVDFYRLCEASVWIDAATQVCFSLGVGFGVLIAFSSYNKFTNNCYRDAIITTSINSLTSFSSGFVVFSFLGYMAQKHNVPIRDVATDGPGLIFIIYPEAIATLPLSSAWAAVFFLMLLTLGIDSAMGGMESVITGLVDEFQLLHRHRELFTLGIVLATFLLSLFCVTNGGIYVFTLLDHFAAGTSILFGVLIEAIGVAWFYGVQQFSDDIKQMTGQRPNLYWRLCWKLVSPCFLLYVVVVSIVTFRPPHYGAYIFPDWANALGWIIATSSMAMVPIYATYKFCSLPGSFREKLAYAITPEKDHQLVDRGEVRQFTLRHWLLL
Sequence of Mu-type opioid receptor (P33535 whole entry): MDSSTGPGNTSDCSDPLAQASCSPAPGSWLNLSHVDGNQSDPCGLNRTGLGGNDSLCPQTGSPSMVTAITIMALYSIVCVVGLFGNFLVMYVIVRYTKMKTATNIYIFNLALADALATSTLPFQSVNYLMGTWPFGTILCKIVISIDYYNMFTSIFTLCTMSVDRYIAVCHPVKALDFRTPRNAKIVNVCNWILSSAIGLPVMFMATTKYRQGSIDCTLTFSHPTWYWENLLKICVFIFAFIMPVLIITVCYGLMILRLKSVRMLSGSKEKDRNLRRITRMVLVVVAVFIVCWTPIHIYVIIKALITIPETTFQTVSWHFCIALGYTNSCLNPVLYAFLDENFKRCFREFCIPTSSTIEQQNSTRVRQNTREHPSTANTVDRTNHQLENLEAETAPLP
Sequence of Sodium-dependent serotonin transporter (P31652 whole entry): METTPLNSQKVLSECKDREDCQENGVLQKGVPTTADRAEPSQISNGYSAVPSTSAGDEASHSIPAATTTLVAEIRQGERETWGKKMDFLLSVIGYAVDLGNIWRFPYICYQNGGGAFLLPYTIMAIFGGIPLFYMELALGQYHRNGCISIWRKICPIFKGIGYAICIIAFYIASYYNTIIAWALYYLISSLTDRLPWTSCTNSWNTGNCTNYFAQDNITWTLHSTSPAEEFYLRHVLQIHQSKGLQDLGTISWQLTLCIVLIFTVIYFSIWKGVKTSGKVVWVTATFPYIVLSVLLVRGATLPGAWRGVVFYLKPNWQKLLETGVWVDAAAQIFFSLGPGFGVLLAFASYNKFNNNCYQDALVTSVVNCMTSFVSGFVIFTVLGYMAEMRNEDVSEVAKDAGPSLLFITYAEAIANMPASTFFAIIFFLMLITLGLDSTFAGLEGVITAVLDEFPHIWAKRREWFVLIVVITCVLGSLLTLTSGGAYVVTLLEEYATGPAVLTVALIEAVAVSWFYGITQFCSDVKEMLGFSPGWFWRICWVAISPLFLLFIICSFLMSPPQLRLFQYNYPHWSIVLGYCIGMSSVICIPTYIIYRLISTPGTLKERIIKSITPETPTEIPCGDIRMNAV
Sequence of D(1A) dopamine receptor (P18901 whole entry): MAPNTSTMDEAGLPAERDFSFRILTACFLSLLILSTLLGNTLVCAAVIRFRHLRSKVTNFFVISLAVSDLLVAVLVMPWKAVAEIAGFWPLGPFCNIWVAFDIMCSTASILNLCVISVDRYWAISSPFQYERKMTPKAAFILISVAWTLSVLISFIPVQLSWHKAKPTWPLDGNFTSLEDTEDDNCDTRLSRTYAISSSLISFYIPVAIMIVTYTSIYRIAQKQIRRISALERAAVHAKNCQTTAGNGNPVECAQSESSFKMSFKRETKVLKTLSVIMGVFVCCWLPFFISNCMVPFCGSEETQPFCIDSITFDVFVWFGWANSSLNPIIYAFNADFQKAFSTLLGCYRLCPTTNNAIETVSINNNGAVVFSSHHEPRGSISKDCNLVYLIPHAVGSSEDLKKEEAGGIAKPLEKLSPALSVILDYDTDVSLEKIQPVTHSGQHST

Compound | IC50 [1] | IC50 [2] | IC50 [3] | IC50 [4] | IC50 [5] | IC50 [6] | IC50 [7] | IC50 [8]
CCN1CCc2c(sc3ccccc23)C(c2cccc(Br)c2)C1 (stereo not drawn) | 0.21 µM | 5 µM | 3.5 µM | 46.6 µM | 5 µM | 2 µM | 4.3 µM | 12.5 µM
CCN1CCc2c(sc3ccccc23)C(c2ccccc2)C1 (stereo not drawn) | 0.14 µM | 2.2 µM | 5 µM | 42 µM | 3 µM | 0.6 µM | 0.3 µM | 1.3 µM
CN1CCc2c([nH]c3ccccc23)C(c2ccccc2)C1 (stereo not drawn) | 0.18 µM | 3.1 µM | 27.2 µM | – | 20 µM | 4.2 µM | 0.19 µM | 21.2 µM
CCN1CCc2c(sc3ccccc23)C(c2ccc(Cl)c(Cl)c2)C1 (stereo not drawn) | 0.25 µM | 54.5 µM | 5 µM | 81 µM | 70 µM | 2 µM | 1.2 µM | 15.9 µM
CCN1CCc2c(sc3ccccc23)C(c2cccc([N+](=O)[O-])c2)C1 (stereo not drawn) | 0.25 µM | 3.1 µM | 3.1 µM | 32 µM | 5 µM | 0.6 µM | 1.1 µM | 16.2 µM
COc1cc2c(cc1OC)C(c1ccccc1)CN(C)CC2 (stereo not drawn) | – | – | – | – | 0.491 µM | – | – | –
CC[C@@H]1CC2C[C@@H]3c4[nH]c5ccc(O)cc5c4CCN(C2)C13 | – | 0.16 µM | > 10 µM | 31.4 µM | > 10 µM | > 10 µM | 0.04 µM | 4.24 µM
CC[C@H]1C[C@@H]2C[C@H]3c4[nH]c5ccc(OC)cc5c4CCN(C2)[C@@H]13 [IBOGAINE] | 4.11 µM | – | > 10 µM | 5.2 µM | > 10 µM | > 10 µM | 0.59 µM | –
